Experimental data as given in ChEMBL document CHEMBL3102839, “Growth inhibitory activity for cancer cell lines of lapachol and its natural and semi-synthetic derivatives” (Bioorg Med Chem Lett, 2014).

Legend:
[1] = Growth inhibition of human Hs683 cells by MTT assay; format: functional, cell-based; conditions: Hs 683
Procedure, shortened: (§1)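 In vitro MTT colorimetric read-out of growth inhibition. Each compound was run across a six-line human cancer panel chosen for differing resistance to pro-apoptotic stimuli. IC50 was taken as the growth inhibitory concentration. No reference drug was included.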

PC-3 = assay: Growth inhibition of human PC3 cells by MTT assay; format: functional, cell-based; procedure, shortened: as §1
SK-MEL-28 = assay: Growth inhibition of human SK-MEL-28 cells by MTT assay; format: functional, cell-based; procedure, shortened: as §1
A549 = assay: Growth inhibition of human A549 cells by MTT assay; format: functional, cell-based; procedure, shortened: as §1
[2] = Growth inhibition of human U373 cells by MTT assay; format: functional, cell-based, U-373MG ATCC; conditions: U373 MG; procedure, shortened: as §1
LoVo = assay: Growth inhibition of human LoVo cells by MTT assay; format: functional, cell-based; procedure, shortened: as §1
Lu1 = assay: Growth inhibition of human Lu1 cells; format: functional; conditions: read-out: ED50 (the source's name)
[3] = Growth inhibition of hTERT expressing human RPE1 cells; format: functional, TERT-RPE1; conditions: RPE-1, read-out: ED50 (the source's name)
Col2 = assay: Growth inhibition of human Col2 cells; format: functional; conditions: read-out: ED50 (the source's name)
KB = assay: Growth inhibition of human KB cells; format: functional; conditions: read-out: ED50 (the source's name)
LNCaP = assay: Growth inhibition of human LNCAP cells; format: functional; conditions: read-out: ED50 (the source's name)
[4] = Chemical stability of the compound in cell culture medium assessed as compound recovery after 72 hrs; format: physicochemical; conditions: read-out: Drug recovery

Row | Compound | IC50 (PC-3) | IC50 (SK-MEL-28) | IC50 (A549) | IC50 (LoVo) | EC50 (KB) | EC50 (LNCaP) | remaining at 72 h [4] | IC50 [1] | IC50 [2] | EC50 (Lu1) | EC50 [3] | EC50 (Col2)
1 | CC(C)=CCC/C(C)=C/CC1=C(O)C(=O)c2ccccc2C1=O | 12 µM | 28 µM | 12 µM | 7 µM |  |  |  | 11 µM | 48 µM |  |  | 
2 | CC(C)=CCC1=C(Cl)C(=O)c2ccccc2C1=O | 27 µM | 31 µM | 34 µM | 25 µM | 12.2 µM | 12.2 µM |  | 33 µM | 26 µM | 12.2 µM | 12.2 µM | 12.2 µM
3 | O=C1C=C(O)C(=O)c2ccccc21 [LAWSONE] | > 100 µM | > 100 µM | 58 µM | > 100 µM |  |  |  | 31 µM | > 100 µM |  |  | 
4 | O=C1C(O)=C(/C=C/c2ccccc2)C(=O)c2ccccc21 | > 100 µM | > 100 µM | > 100 µM | 82 µM |  |  |  | 42 µM | > 100 µM |  |  | 
5 | CCCCCCCCCCCCCCCCCC(=O)OC1=C(CC=C(C)C)C(=O)c2ccccc2C1=O | > 100 µM | > 100 µM | > 100 µM | > 100 µM |  |  | > 95% | > 100 µM | > 100 µM |  |  | 
6 | CC(C)=CCC1=C(O)C(=O)c2ccccc2C1=O [LAPACHOL] | 4 µM | 8 µM | 8 µM | 9 µM |  |  |  | 11 µM | 8 µM |  |  | 
7 | CCCCCCCCCCCCCC(=O)OC1=C(CC=C(C)C)C(=O)c2ccccc2C1=O | 43 µM | 50 µM | 49 µM | 50 µM |  |  | > 95% | 89 µM | > 100 µM |  |  | 
8 | CCCCCCCCCCCCCCCC(=O)OC1=C(CC=C(C)C)C(=O)c2ccccc2C1=O | 35 µM | 33 µM | 38 µM | 29 µM |  |  | > 95% | 48 µM | 54 µM |  |  | 
9 | CCCCCCCC/C=C\CCCCCCCC(=O)OC1=C(CC=C(C)C)C(=O)c2ccccc2C1=O | 65 µM | 73 µM | 59 µM | 57 µM |  |  | > 95% | 85 µM | 84 µM |  |  | 
10 | CCCCCCCCCCCC(=O)OC1=C(CC=C(C)C)C(=O)c2ccccc2C1=O | 27 µM | 18 µM | 35 µM | 27 µM |  |  | > 95% | 18 µM | 31 µM |  |  | 
11 | O=C1C(O)=C(Cc2ccccc2)C(=O)c2ccccc21 | 91 µM | > 100 µM | > 100 µM | 42 µM |  |  |  | > 100 µM | > 100 µM |  |  | 

The next lines start with results.

Row | IC50 (PC-3) | IC50 (SK-MEL-28) | IC50 (A549) | IC50 (LoVo) | EC50 (KB) | EC50 (LNCaP) | remaining at 72 h [4] | Compound | IC50 [1] | IC50 [2] | EC50 (Lu1) | EC50 [3] | EC50 (Col2)
12 | 42 µM | 27 µM | 36 µM | 57 µM |  |  |  | COC1=C(CC=C(C)C)C(=O)c2ccccc2C1=O | 36 µM | 78 µM |  |  | 
13 | 28 µM | 23 µM | 26 µM | 22 µM |  |  |  | C=CCOC1=C(CC=C(C)C)C(=O)c2ccccc2C1=O | 28 µM | 75 µM |  |  | 
14 | > 100 µM | > 100 µM | > 100 µM | > 100 µM |  |  |  | CCCOC1=C(CC=C(C)C)C(=O)c2ccccc2C1=O | > 100 µM | > 100 µM |  |  | 
15 | > 100 µM | > 100 µM | > 100 µM | > 100 µM |  |  |  | CCOC1=C(CC=C(C)C)C(=O)c2ccccc2C1=O | > 100 µM | > 100 µM |  |  | 
16 | 4 µM | 13 µM | 5 µM | 8 µM |  |  | > 95% | CC(=O)OC1=C(CC=C(C)C)C(=O)c2ccccc2C1=O | 31 µM | 30 µM |  |  | 
17 | 38 µM | 29 µM | 33 µM | 32 µM |  |  |  | CC(C)=CCOC1=C(CC=C(C)C)C(=O)c2ccccc2C1=O | 41 µM | > 100 µM |  |  | 
